Compound activity (PubChem BioAssay)
L major viab: Leishmania major promastigote growth inhibition, primary screen; Leishmania major promastigotes, resazurin fluorescence viability; 200,000 compounds, 9% hits; AID 1063, 2008; inhibition, % at 10 µM; in the data active = inhibition above about 50%;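 also: promastigotes grown with compound for 44 hours at 28 °C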
T cruzi repl: inhibitors of intracellular T. cruzi growth, primary screen, luminescence, NIH3T3 host cells; 300,000 compounds, 1.4% hits; T. cruzi beta-gal in NIH3T3, 90 h; inhibition, % (no concentration beside the values);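 active = mean inhibition across valid replicates above about 55%, limit read from the data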;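 also: signal also drops with host cell toxicity which is not excluded here; 0% = plate median of DMSO wells and 100% = zero luminescence signal; higher percent means less beta-gal luminescence so fewer parasites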
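Assay system: NIH/3T3 host cells with β-galactosidase reporter T. cruzi; input: 5,000 host fibroblasts per well; compound: single 50 nL compound addition per well in DMSO; timing: ≥90 h infection period, 3 h prior cell attachment; measured by: GalScreen β-gal luminescence, detergent lysis, 60 min; evaluation: percent inhibition of parasite-derived β-gal signal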
Hep lipid drop: inhibitors of hepatocyte lipid droplet formation, primary screen, imaging, high-throughput imaging, BODIPY stain | AML12 mouse hepatocytes, oleate lipid droplets | inhibition, % at 6.5 µM | AID 1656, 2009 | 240,000 compounds, 0.4% hits;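 active = lipid droplet intensity inhibited by at least 50%, with more than 500 cells counted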
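Assay system: AML12 mouse liver cells | Compound: 6.5 µM single-point dosing | Schedule: Overnight exposure | Technique: Fluorescence imaging, 20x objective, two fields per well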
Redox H2O2 prof: compounds producing H2O2 with reducing agent – biochemical, NIH compound library profiling, artefact control for MLSCN library redox annotation, primary screen; DTT-dependent redox cycling H2O2, phenol red/HRP absorbance; 100% = 100 µM peroxide control, 0% = buffer; activation, % at 10 µM; 200,000 compounds, 0.03% hits; AID 878, 2007;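 active = activation of at least 50% relative to the plate's high and low controls in the primary single-dose screen; inactive = activation below 50%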;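 also: compound incubated with DTT at 0.8 mM final as the reducing agent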
MPTP inh: mitochondrial permeability transition pore inhibitors, primary screen, biochemical, isolated mouse mitochondria, absorbance; Ca2+ swelling absorbance, 30 min; inhibition, % at 10 µM; 360,000 compounds, 1.4% hits; AID 602449, 2012;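 active = inhibition of 50% or more, scaled per plate between neutral and stimulator controls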;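 also: 0% = DMSO wells given calcium and 100% = 1 mM EGTA wells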
Rh123 counter: fluorescence retest of MPTP screen hits in isolated mitochondria, single concentration. shares compounds with MPTP inh. 5,000 compounds, 78% hits. inhibition, % at 10 µM. membrane potential, Rhodamine 123 fluorescence; in the data active = inhibition above about 22%;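 also: 0% = DMSO vehicle and 100% = positive control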
MPTP abs DR: mitochondrial permeability transition pore inhibitors, dose response, biochemical, absorbance, uHTS hits; shares compounds with MPTP inh; isolated mitochondria swelling; IC50, µM; 780 compounds, 58% hits; AID 651561, 2012; in the data active = IC50 below about 20 µM
MPTP counter DR: fluorescent counter-screen in isolated mitochondria, dose response, counter-screen for MPTP inhibitor project, biochemical, fluorescence, uHTS hits | isolated mitochondria counterscreen, fluorescence read-out | IC50, µM | 780 compounds, 49% hits | shares compounds with MPTP inh; in the data active = IC50 below about 80 µM
Numbers without * were called inactive; i = inactive; ? = inconclusive; / = no result given. Many of the other results were omitted from the sample, so hits are more common in it than they were.

SMILES	L major viab	T cruzi repl	Hep lipid drop	Redox H2O2 prof	MPTP inh	Rh123 counter	others
C#CCOCCOCCOCCNc1nc(N2CCN(C(=O)[C@H](CCCN=C(N)N)n3cc(C(N)[C@H](C)CC)nn3)CC2)nc(N2CCN(C(=O)[C@H](CCCN=C(N)N)n3cc(C(N)[C@@H](C)CC)nn3)CC2)n1 (stereo partly drawn)	/	/	/	/	-3.5	/
CCC(=O)NC(=S)NNC(=O)c1ccc(O)cc1	-6.9	-8.7	-2.6	-0.1	1.0	/
O=C(Nc1ccccc1)Nc1ccc(Br)cc1F	1.3	-24.4	2.0	0.8	53.3*	84.5*
CC(C)CC(=O)NC(=S)Nc1cccc(NC(=O)c2ccccc2Cl)c1	18.4	-11.0	-20.7	0.1	1.0	/
Oc1ccc(Cl)cc1-c1cc(-c2cccc(Br)c2)n[nH]1	99.2*	-13.2	-1.7	0.5	89.1*	68.1*
O=C(NC1CCCCC1)NC1CC2CCCC(C1)N2C1CCCC1 (stereo not drawn)	-6.8	2.2	/	1.3	1.8	/
CCOc1ccc(NS(=O)(=O)c2cc(NC(=O)c3ccc(C)cc3)ccc2Cl)cc1	38.4	13.2	-11.8	0.1	89.6*	55.9*
FC(F)Oc1ccc(NC(=S)N2CCc3ccccc32)cc1	16.0	-28.1	-5.2	-0.4	0.8	/
CC1(C(=O)NS(=O)(=O)c2ccc(C#N)cc2)CCN1C(=O)Cc1ccccc1Cl (stereo not drawn)	/	/	/	/	-0.5	/
CCc1sc(C(=O)Nc2nc(-c3ccccn3)cs2)cc1C	/	/	/	/	68.1*	-13.9
Nc1c(C(=O)NCCN2CCOCC2)c2nc3ccccc3nc2n1-c1ccc2c(c1)OCO2	21.6	2.1	29.9	0.3	0.2	/
O=C(/C=C/c1ccc(Cl)c([N+](=O)[O-])c1)Nc1ccc(N2CCCC2)c(Cl)c1	78.6*	5.1	1.0	1.9	75.8*	40.2*
Cc1[nH]nc(-c2ccc(O)cc2O)c1Oc1ccccc1	-8.3	-6.9	/	0.5	55.8*	58.1*
O=C(Nc1cccc(F)c1)c1cc(S(=O)(=O)NCCC2=CCCCC2)ccc1F	14.1	0.2	-6.0	0.5	62.6*	77.6*
CCCOc1ccc(CSc2nc3ccccc3[nH]2)cc1	21.6	-21.4	/	-3.3	97.9*	92.1*
CC(C)N1CC2(CC(c3ccc(Cl)cc3Cl)=NO2)CN1C(=O)c1ccc(C(C)(C)C)cc1 (stereo not drawn)	/	/	/	/	51.5*	13.5	MPTP abs DR=8.84*;MPTP counter DR=29.1*
CCOc1ccccc1CNS(=O)(=O)c1ccc(-c2cnc(C3CC3)o2)cc1	/	-0.7	?	/	50.8*	84.3*
Cc1nc2c(C(=O)NCCC(C)C)c[nH]n2c(=O)c1Cc1ccccc1F	-5.5	-0.9	/	1.9	78.4*	58.8*
CCCN(CC(=O)Nc1ccccc1C)C(=O)CC(NC(=O)c1ccccc1)c1ccccc1 (stereo not drawn)	/	3.8	/	/	-1.0	/
CCN(CC)S(=O)(=O)c1cc(NC(=O)CNc2cccc(S(=O)(=O)N3CCCC3)c2)ccc1C	/	-0.5	/	/	53.7*	95.2*
Cc1ccccc1NC1=C/C(=N\S(=O)(=O)c2ccc(C(=O)O)cc2)c2ccccc2C1=O	/	42.0	-16.1	/	7.3	/
Cn1c(=O)n(C)c2cc(NC(=O)COc3ccc(Cl)cc3)ccc21	-0.7	-1.3	28.1	-0.9	5.8	/
COC(=O)c1cc(C)[nH]c2c(C)cc3nc4ccccc4c3c12	/	25.3	-4.1	/	1.4	/
O=C(CNC1CCCCCC1)Nc1ccc(N2CCCC2)cc1	18.6	-8.2	/	-9.2	/	/
COCCNc1nc2c(c(=O)n(C)c(=O)n2C)n1Cc1cccc(C(F)(F)F)c1	-6.7	17.7	-30.9	0.6	82.3*	70.6*
SMILES	L major viab	T cruzi repl	Hep lipid drop	Redox H2O2 prof	MPTP inh	Rh123 counter	others
OCC1(Cc2ccc(Cl)cc2)CCN(CCCc2ccccc2)CC1	94.5*	49.2	2.4	0.2	53.0*	-10.5	MPTP abs DR=10*
CC1C/C(=N/NC(=O)c2ccc(CSc3nc4ccccc4[nH]3)cc2)CC(C)(C)C1 (stereo not drawn)	39.4	11.3	-9.5	-0.4	1.5	/
Cc1ccc(S(=O)(=O)C2C(=O)N(C)C3(C)CC2c2ccccc2O3)cc1C (stereo not drawn)	9.6	3.5	-20.9	0.6	-0.5	/
CC1=CC(C#N)(C#N)C(C#N)(C#N)C(c2ccccc2)N1 (stereo not drawn)	-4.2	-2.4	/	1.5	/	/
CS(=O)(=O)c1ccc(Sc2nc3ccccc3[nH]2)c([N+](=O)[O-])c1	38.4	44.1	/	2.0	9.7	/
CCCOc1cccc(-c2cc(C(=O)NNC(=S)NCC)c3ccccc3n2)c1	-1.0	7.5	-22.8	-1.2	50.2*	55.7*
COc1ccc(C(=O)Nc2ccc(C(=O)c3ccccc3)cc2)cc1	/	10.1	/	/	62.4*	41.0*
CCOc1ccc(C(=O)NCC(=O)OCC(=O)Nc2ccc(C)c(S(=O)(=O)N(C)C)c2)cc1	-2.4	-7.7	2.8	-1.8	-2.6	/
Fc1ccc(NC(=S)Nc2ccccc2N2CCOCC2)cc1Cl	9.1	-1.9	-30.7	-1.3	100.2*	97.7*
CSc1ccccc1NC(=S)Nc1cccc(C(F)(F)F)c1	-0.4	1.0	0.7	-1.3	94.4*	92.3*
Cc1cccc(C)c1-n1c(C)cc(/C=N/NC(=O)CSc2ncccn2)c1C	46.1	-10.2	-116.3	-0.6	88.6*	-6.2	MPTP abs DR=i;MPTP counter DR=49.6*
COc1ccc(C(CNC(=O)COc2ccc(F)cc2Cl)N2CCOCC2)cc1 (stereo not drawn)	/	/	/	/	0.2	/
Cc1ccc(-c2onc3ccc(C4(C)OCCO4)cc23)cc1	1.7	-9.8	-4.4	0.0	1.0	/
COc1ccc(NC(=O)CNC(=O)Cn2c(C)cc3ccccc3c2=O)cc1OC	-7.2	11.3	12.2	7.0	70.0*	24.2*
CCOc1ccccc1/C=C(\NC(=O)c1ccccc1)C(=O)NCCC(=O)O	8.2	2.9	-2.8	-0.2	-2.8	/
CC(C)COc1ccc(CNC(=S)NCc2ccccc2)cc1	0.9	44.0	/	-7.8	53.3*	81.5*
